The record followed here is ChEMBL document CHEMBL1126943, “N-substituted dibenzoxazepines as analgesic PGE2 antagonists” (J Med Chem, 1993).

As a reminder, the ED50 is the midpoint of the dose-response relation. A low value points to an effect at a small dose.

“And” between values parts separate entries of the source, which are not always exact repeats. Equal values may be shown once. The source made the active and inactive calls. No cut-off for these calls is given here.

The species named for the first assay is Cavia porcellus. As to the kind of experiment: Antinociceptive activity against PGE-2 in guinea pig ileum at 3 uM. The assay is classed as functional. Conditions: read-out: pA2 (converted). Summed up:
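Ileum segments (2 cm) from male Hartley guinea pigs were held in modified Tyrode with atropine (0.14 μM) and pyrilamine (2.5 μM), at 37 °C under 95% O2/5% CO2 and 1 g tension. PGE2 concentration–response curves (2 min per dose) were run without and then with test compound. pA2 was calculated from the dose ratio at 3 μM compound.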
On to `CCCC(=O)NNC(=O)N1Cc2ccccc2Oc2ccc(Cl)cc21`, for which the Kb is 1 µM.

As to `O=C(CCCCCl)NNC(=O)N1Cc2ccccc2Oc2ccc(Cl)cc21` [PINADOLINE], the Kb was 0.631 µM. For the molecule `O=C(Cc1ccccc1)NNC(=O)N1Cc2ccccc2Oc2ccc(Cl)cc21`, the Kb was 1 µM.

For `Cl.O=C(NNC(=O)C(F)(F)C(O)c1ccccn1)N1Cc2ccccc2Oc2ccc(Cl)cc21` (stereo not given), the Kb is 0.0316 µM. For `Cl.O=C(CCc1ccccn1)NNC(=O)N1Cc2ccccc2Oc2ccc(Cl)cc21`, the Kb was 0.398 µM. On the same count and under the same terms, next, `CC(=O)NNC(=O)N1Cc2ccccc2Oc2ccc(Cl)cc21`: 3.16 µM; `Cl.O=C(CCc1ccncc1)NNC(=O)N1Cc2ccccc2Oc2ccc(Cl)cc21`: 0.316 µM; `CCCCCC(=O)NNC(=O)N1Cc2ccccc2Oc2ccc(Cl)cc21`: 0.251 µM.

The species entered for a further assay is Cavia porcellus. As to the kind of experiment: Antinociceptive activity against PGE-2 in guinea pig ileum at 3 uM; inactive. It counts as functional, organism-based.
Settings: not given
Consider `Cl.O=C(NNC(=O)N1Cc2ccccc2Oc2ccc(Cl)cc21)c1cccnc1`, for which the pA2 result was “inactive”. Still for that read-out and setting: the entry for `Cl.O=C(NNC(=O)N1Cc2ccccc2Oc2ccc(Cl)cc21)c1ccncc1` is “inactive”. On to `Cl.O=C(NNC(=O)N1Cc2ccccc2Oc2ccc(Cl)cc21)c1ccccn1`, for which the pA2 result is “inactive”.

Consider `Cl.O=C(Cc1ccccn1)NNC(=O)N1Cc2ccccc2Oc2ccc(Cl)cc21`, for which the pA2 result is “inactive”. The same measure, in the same setting: the entry for `Cl.O=C(/C=C/c1ccccn1)NNC(=O)N1Cc2ccccc2Oc2ccc(Cl)cc21` is “inactive”.

The test system of another assay is Mus musculus. Briefly: Effective dose required for writhing response in mouse […] on sc administration. It counts as functional.
Settings: not given
The procedure, abridged: (§1)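 In the mouse phenylbenzoquinone writhing test, male CD-1 mice (20–30 g) were dosed ig or sc. After 25 min, 0.025% phenylbenzoquinone was given ip, and writhes were counted over 10 min beginning 5 min later. Protection meant ≤ half the saline median. The ED50 is the dose protecting 50% of mice, with 95% confidence limits from maximum likelihood.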
Molecule `O=C(CCCc1ccncc1)NNC(=O)N1Cc2ccccc2Oc2ccc(Cl)cc21` gave an ED50 of 9.7 mg/kg. The same measure, in the same setting: next, `Cl.O=C(NNC(=O)C(F)(F)C(O)c1ccccn1)N1Cc2ccccc2Oc2ccc(Cl)cc21` (stereo not given): 7.1 mg/kg. The molecule `Cl.O=C(CCc1ccccn1)NNC(=O)N1Cc2ccccc2Oc2ccc(Cl)cc21` displayed an ED50 of 9.8 mg/kg. The ED50 values of the last two molecules are within 1.5-fold of each other. Still for that read-out and setting: next, `Cl.O=C(CCc1ccncc1)NNC(=O)N1Cc2ccccc2Oc2ccc(Cl)cc21`: 6.3 mg/kg.

The subject of a further assay is Mus musculus. As to the kind of experiment: Effective dose required for writhing response in mouse […] on ig administration. The assay is classed as functional. Conditions: po. Summed up: as §1
For the molecule `Cl.O=C(NNC(=O)C(F)(F)C(O)c1ccncc1)N1Cc2ccccc2Oc2ccc(Cl)cc21` (stereo not given), it took a dose of 12.3 mg/kg to reach the 50% effect level (ED50). In the case of `CC(=O)Oc1ccccc1C(=O)O` [ASPIRIN], the 50% effect level (ED50) was put at a dose of 42.3 mg/kg. The same measure, in the same setting: next, `Cl.O=C(NNC(=O)C(F)(F)C(O)c1ccccn1)N1Cc2ccccc2Oc2ccc(Cl)cc21` (stereo not given): 9.1 mg/kg; `Cl.O=C(CCc1ccccn1)NNC(=O)N1Cc2ccccc2Oc2ccc(Cl)cc21`: 5.8 mg/kg; `Cl.O=C(CCc1ccncc1)NNC(=O)N1Cc2ccccc2Oc2ccc(Cl)cc21`: 6.8 mg/kg. The same measure, in the same setting: next, `Cl.O=C(NNC(=O)C(F)(F)Cc1ccccn1)N1Cc2ccccc2Oc2ccc(Cl)cc21`: 9.7 mg/kg; `CC(C)Cc1ccc(C(C)C(=O)O)cc1` (stereo not given) [IBUPROFEN]: 4.8 mg/kg.

The subject of the next assay is Mus musculus. As to the kind of experiment: Antinociception at dosage of 30 mg/kg administered in 10 mice. It counts as functional.
Settings: not given
The procedure, abridged: (§2)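 Male albino CD-1 mice, 20–30 g, were given test compound sc or ig (0.1 mL/10 g) at 30 mg/kg. After 25 min they received 0.025% (w/v) phenylbenzoquinone ip. Writhes were counted for 10 min, starting 5 min later. A mouse counted as protected if its writhes were ≤ half the median of that day's saline group. The result is the number of mice protected.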
`O=C(CCCc1ccncc1)NNC(=O)N1Cc2ccccc2Oc2ccc(Cl)cc21` showed a No. of mice of 6. `O=C(CCc1cc[n+]([O-])cc1)NNC(=O)N1Cc2ccccc2Oc2ccc(Cl)cc21` displayed a No. of mice of 5.

Take `Cl.O=C(NNC(=O)C(F)(F)C(O)c1ccncc1)N1Cc2ccccc2Oc2ccc(Cl)cc21` (stereo not given): the No. of mice came to 5. Still for that read-out and setting: the figure for `Cl.O=C(Cc1ccncc1)NNC(=O)N1Cc2ccccc2Oc2ccc(Cl)cc21` is 1; for `Cl.O=C(Cc1ccccn1)NNC(=O)N1Cc2ccccc2Oc2ccc(Cl)cc21` it is 2.

The same assay, now with this note: 30 mg/kg.
`Cl.O=C(Cc1cccnc1)NNC(=O)N1Cc2ccccc2Oc2ccc(Cl)cc21`: the No. of mice was 3 and 5. On to `Cl.O=C(NNC(=O)N1Cc2ccccc2Oc2ccc(Cl)cc21)c1cccnc1`, for which the No. of mice was 3 and 1.

`Cl.O=C(/C=C/c1ccncc1)NNC(=O)N1Cc2ccccc2Oc2ccc(Cl)cc21`: the No. of mice was 2 and 4. In the case of `Cl.O=C(NNC(=O)N1Cc2ccccc2Oc2ccc(Cl)cc21)c1ccncc1`, the No. of mice was 1 and 2. Still for that read-out and setting: next, `Cl.O=C(CCc1cccnc1)NNC(=O)N1Cc2ccccc2Oc2ccc(Cl)cc21`: 6 and 5; `Cl.O=C(NNC(=O)N1Cc2ccccc2Oc2ccc(Cl)cc21)c1ccccn1`: 3 and 2; `O=C(/C=C/c1cccnc1)NNC(=O)N1Cc2ccccc2Oc2ccc(Cl)cc21`: 6 and 5. `O=C(CCc1cccc[n+]1[O-])NNC(=O)N1Cc2ccccc2Oc2ccc(Cl)cc21`: the No. of mice was 1 and 3.

As for `Cl.O=C(/C=C/c1ccccn1)NNC(=O)N1Cc2ccccc2Oc2ccc(Cl)cc21`, the No. of mice was 1 and 2. Same read-out and setting: the figure for `Cl.O=C(CCCc1ccccn1)NNC(=O)N1Cc2ccccc2Oc2ccc(Cl)cc21` is 4 and 5.

The next assay deals with Mus musculus. Briefly: Compound was evaluated for antinociception at dosage of 30 mg/kg administered in 9 mice. The assay is classed as functional.
Settings: not given
The procedure, abridged:
as §2
Take `Cl.O=C(Cc1ccncc1)NNC(=O)N1Cc2ccccc2Oc2ccc(Cl)cc21`: the No. of mice came to 3.
